From ChEMBL document CHEMBL1141183, “Development of potent mu-opioid receptor ligands using unique tyrosine analogues of endomorphin-2” (J Med Chem, 2005)
The source made the active and inactive calls. The rule behind the calls is not given here.

How the values were obtained:
[1] = biological target: Delta-type opioid receptor (Rattus norvegicus, UniProt P33533); assay: Inhibition of [3H]DPDPE binding to delta-Opioid receptor
Summary of the method: (§1)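 Synaptosomal membranes preincubated to remove endogenous opioids, washed, stored at -80 °C with protease inhibitor. μ sites labelled with [3H]DAMGO, δ with [3H]DPDPE; nonspecific binding set by 2 µM unlabelled peptide. Filtration on polyethylenimine-soaked GF/C filters, scintillation counting. Five to seven peptide doses in duplicate, several preparations. Ki by Cheng-Prusoff.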

[2] = species on record: Mus musculus; assay: Inhibition of electrically evoked contraction in mice by tail flick method; nd=None detected; assay type: functional, organism-based
[3] = biological target: Mu-type opioid receptor (Cavia porcellus, UniProt P97266); assay: In vitro inhibition of opioid receptor mu using isolated guinea pig ileum; assay type: tissue-based
Summary of the method: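 Myenteric plexus longitudinal muscle strips (2-3 cm) from small intestine of male Hartley guinea pigs, in organ bath with physiological salt buffer, pH 7.5, for μ-receptor agonism.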

[4] = biological target: Opioid receptors; mu & delta (Rattus norvegicus) (UniProt P33533+P33535); assay: Relative binding to delta and mu Opioid receptors (ratio of Ki); assay type: protein assay
[5] = biological target: Delta-type opioid receptor (Mus musculus, UniProt P32300); assay: In vitro inhibition of opioid receptor delta using mouse vas deferens; assay type: tissue-based
[6] = biological target: Mu-type opioid receptor (Rattus norvegicus, UniProt P33535); assay: Inhibition of [3H]DAMGO binding to mu-Opioid receptor; summary of the method: as §1
Chain of Mu-type opioid receptor (Rattus norvegicus, UniProt P33535) (P33535 whole entry): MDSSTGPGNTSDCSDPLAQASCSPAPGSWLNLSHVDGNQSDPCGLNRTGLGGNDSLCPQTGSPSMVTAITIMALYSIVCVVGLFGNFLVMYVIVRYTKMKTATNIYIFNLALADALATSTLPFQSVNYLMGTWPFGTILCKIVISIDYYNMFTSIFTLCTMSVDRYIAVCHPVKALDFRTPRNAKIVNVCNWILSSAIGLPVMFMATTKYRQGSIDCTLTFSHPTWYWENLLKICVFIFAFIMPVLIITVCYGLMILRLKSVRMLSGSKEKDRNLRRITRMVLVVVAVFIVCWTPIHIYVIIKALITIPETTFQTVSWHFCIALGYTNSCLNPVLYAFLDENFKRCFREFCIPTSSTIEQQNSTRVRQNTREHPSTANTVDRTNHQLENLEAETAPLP

Chain of Delta-type opioid receptor (Rattus norvegicus, UniProt P33533) (P33533 whole entry): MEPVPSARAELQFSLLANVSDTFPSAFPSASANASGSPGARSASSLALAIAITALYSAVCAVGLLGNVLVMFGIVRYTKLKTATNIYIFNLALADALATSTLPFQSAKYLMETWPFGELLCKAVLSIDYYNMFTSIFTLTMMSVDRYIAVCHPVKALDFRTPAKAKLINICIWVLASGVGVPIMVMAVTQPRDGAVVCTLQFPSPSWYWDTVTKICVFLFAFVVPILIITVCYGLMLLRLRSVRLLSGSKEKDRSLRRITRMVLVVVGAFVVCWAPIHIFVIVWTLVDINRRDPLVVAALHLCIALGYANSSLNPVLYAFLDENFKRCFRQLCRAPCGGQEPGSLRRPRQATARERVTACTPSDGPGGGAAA
Chain of Opioid receptors; mu & delta (Rattus norvegicus) (P33533 whole entry, looked up): as the sequence (P33533 whole entry) above
Chain of Opioid receptors; mu & delta (Rattus norvegicus) (P33535 whole entry, looked up): as the sequence (P33535 whole entry) above
Chain of Mu-type opioid receptor (Cavia porcellus, UniProt P97266) (P97266 whole entry): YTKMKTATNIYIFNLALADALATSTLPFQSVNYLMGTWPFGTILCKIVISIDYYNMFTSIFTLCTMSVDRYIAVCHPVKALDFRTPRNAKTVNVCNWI
Chain of Delta-type opioid receptor (Mus musculus, UniProt P32300) (P32300 whole entry): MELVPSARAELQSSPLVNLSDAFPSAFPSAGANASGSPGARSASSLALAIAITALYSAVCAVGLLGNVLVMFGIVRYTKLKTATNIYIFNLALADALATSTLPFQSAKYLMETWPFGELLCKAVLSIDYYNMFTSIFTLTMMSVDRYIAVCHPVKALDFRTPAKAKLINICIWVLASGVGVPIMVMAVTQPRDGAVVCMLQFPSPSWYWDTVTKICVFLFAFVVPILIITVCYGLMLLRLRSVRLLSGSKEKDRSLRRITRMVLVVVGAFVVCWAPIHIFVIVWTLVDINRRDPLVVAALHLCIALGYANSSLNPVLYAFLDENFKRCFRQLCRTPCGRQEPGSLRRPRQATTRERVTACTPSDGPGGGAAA

Structure (SMILES) | Ki [1] | inhibition [2] | IC50 [3] | Ratio [4] | IC50 [5] | Ki [6]
CC(C)c1cc(O)cc(C(C)C)c1C[C@H](N)C(=O)N1CCC[C@H]1C(=O)N[C@@H](Cc1ccccc1)C(=O)N[C@@H](Cc1ccccc1)C(N)=O | 105 nM | inactive | 299 nM | 46 | > 10000 nM | 2.29 nM
Cc1cc(O)c(C)c(C)c1C[C@H](N)C(=O)N1CCC[C@H]1C(=O)N[C@@H](Cc1ccccc1)C(=O)N[C@@H](Cc1ccccc1)C(N)=O | 593 nM | – | 2.31 nM | 5350 | 46.4 nM | 0.111 nM
Cc1cc(O)ccc1C[C@H](N)C(=O)N1CCC[C@H]1C(=O)N[C@@H](Cc1ccccc1)C(=O)N[C@@H](Cc1ccccc1)C(N)=O | 529 nM | – | 0.924 nM | 4000 | 28.7 nM | 0.132 nM
CCc1cc(O)cc(C)c1C[C@H](N)C(=O)N1CCC[C@H]1C(=O)N[C@@H](Cc1ccccc1)C(=O)N[C@@H](Cc1ccccc1)C(N)=O | 55.7 nM | – | 0.623 nM | 884 | 1.08 nM | 0.063 nM
Cc1cc(O)cc(C(C)C)c1C[C@H](N)C(=O)N1CCC[C@H]1C(=O)N[C@@H](Cc1ccccc1)C(=O)N[C@@H](Cc1ccccc1)C(N)=O | 190 nM | – | 10.6 nM | 1270 | 601 nM | 0.15 nM
CCc1cc(O)cc(CC)c1C[C@H](N)C(=O)N1CCC[C@H]1C(=O)N[C@@H](Cc1ccccc1)C(=O)N[C@@H](Cc1ccccc1)C(N)=O | 69.7 nM | – | 0.903 nM | 830 | 47.1 nM | 0.084 nM
